This note sets out measurements from ChEMBL document CHEMBL3112437, “Virtual screening reveals allosteric inhibitors of the Toxoplasma gondii thymidylate synthase-dihydrofolate reductase” (Bioorg Med Chem Lett, 2014).

Calls of active or inactive are those of the source. No cut-off for these calls is given here.

The target of test [1] is T1, Dihydrofolate reductase (Homo sapiens) (UniProt P00374).
T1 sequence (whole entry): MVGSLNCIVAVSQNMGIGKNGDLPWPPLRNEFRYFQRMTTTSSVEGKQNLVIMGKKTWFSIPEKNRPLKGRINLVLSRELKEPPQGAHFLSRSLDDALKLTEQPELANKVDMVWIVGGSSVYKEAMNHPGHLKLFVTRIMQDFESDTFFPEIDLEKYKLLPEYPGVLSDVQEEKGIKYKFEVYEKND
Kind of test: Inhibition of DHFR (unknown origin).

The target in test [2] is T2, Bifunctional dihydrofolate reductase-thymidylate synthase (Toxoplasma gondii) (UniProt Q07422).
T2 sequence (whole entry): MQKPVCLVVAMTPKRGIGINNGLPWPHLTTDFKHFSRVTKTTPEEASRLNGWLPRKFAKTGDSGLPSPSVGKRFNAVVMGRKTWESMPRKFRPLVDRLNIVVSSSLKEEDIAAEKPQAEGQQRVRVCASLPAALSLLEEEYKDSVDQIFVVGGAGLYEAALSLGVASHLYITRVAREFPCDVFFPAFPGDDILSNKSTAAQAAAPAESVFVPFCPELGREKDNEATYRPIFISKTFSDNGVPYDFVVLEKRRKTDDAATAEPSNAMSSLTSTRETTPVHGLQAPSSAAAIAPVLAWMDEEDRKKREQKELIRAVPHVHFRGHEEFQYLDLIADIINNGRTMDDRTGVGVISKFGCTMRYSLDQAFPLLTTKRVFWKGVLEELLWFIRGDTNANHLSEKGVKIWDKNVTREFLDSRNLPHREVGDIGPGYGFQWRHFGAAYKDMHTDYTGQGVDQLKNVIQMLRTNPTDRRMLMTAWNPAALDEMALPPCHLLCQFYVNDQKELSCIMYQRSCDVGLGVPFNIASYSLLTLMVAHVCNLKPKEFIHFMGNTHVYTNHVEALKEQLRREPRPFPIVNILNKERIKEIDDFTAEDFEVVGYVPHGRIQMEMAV
Kind of test: Noncompetitive inhibition of Toxoplasma gondii TS-DHFR using methylenetetrahydrofolate as substrate at 25 uM by Michaelis-Menten plot analysis.

In test [3] the target is T2, Bifunctional dihydrofolate reductase-thymidylate synthase (Toxoplasma gondii). The experiment in a line: Mixed type inhibition of Toxoplasma gondii TS-DHFR using dUMP as substrate at 25 uM by Michaelis-Menten plot analysis.
The target of test [4] is T3, Bifunctional dihydrofolate reductase-thymidylate synthase (Toxoplasma gondii, UniProt Q07422).
T3 sequence (Q07422 whole entry): T2 sequence (whole entry)
The experiment in a line: (§1) Inhibition of Toxoplasma gondii TS-DHFR by Michaelis-Menten plot analysis in presence of bovine serum albumin. The gist of the method: (§2)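 Promiscuity (aggregation) check: TgTS-DHFR was preincubated with 0.1 mg/mL BSA before inhibitor was added. TS inhibitory potency was then determined.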

The target in test [5] is T3, Bifunctional dihydrofolate reductase-thymidylate synthase. Kind of test: Inhibition of Toxoplasma gondii TS-DHFR using methylenetetrahydrofolate/dUMP as sustrate. The gist of the method: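 T. gondii TS-DHFR was preincubated with dUMP before compound was added. TS activity was measured across varying compound concentrations. Data were fit to a Michaelis-Menten curve for IC50. Duplicate points; SD between repeats.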

The target is the same in test [6]. The experiment in a line: Inhibition of Toxoplasma gondii TS-DHFR using methylenetetrahydrofolate/dUMP as sustrate preincubated for 10 mins followed by substrate addition. Summed up:
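T. gondii TS activity at varying compound concentrations. Compound was mixed with apo TS-DHFR, with no dUMP preincubation. Data were fit to a Michaelis-Menten curve to give IC50. Points in duplicate; SD between repeats.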

Test [7] concerns the target T2, Bifunctional dihydrofolate reductase-thymidylate synthase (Toxoplasma gondii). The description is as §1. The gist of the method: as §2

As for `COC(=O)Nc1nc2cc(-c3nnc(O)c4ccccc34)ccc2[nH]1`, the inhibition entry in test [1] was “inactive”. In addition, the inhibition result in test [2] and in test [3] was “Active” throughout. Besides, the values for the IC50 in test [4], in test [5] and in test [6] were 139 µM, 142 µM and 51 µM, respectively.

For the molecule `O=C(Nc1ccccc1)OCc1ccc(-c2cc(C(F)(F)F)cc(C(F)(F)F)c2)o1`, the inhibition result in test [7] is “inactive”. For the same molecule, the concentration for half-maximal inhibition (IC50) (usually the concentration needed to halve the response being measured) was 190 µM in test [5] and 54 µM in test [6].
